Test results from ChEMBL document CHEMBL5500421 (J Med Chem, 2024).
Calls of active or inactive are those of the source. The rule behind the calls is not given here.

What was measured:
[1] = biological target: T1, Sphingosine-1-phosphate transporter SPNS2 (Mus musculus) (UniProt Q91VM4); experiment: Inhibition of mouse Spns2 expressed in G418-resistant human HeLa cells assessed as decrease in S1P level at 1 uM incubated for 16 to 18 hrs by LC-MS/MS analysis relative to control; format: cell-based; conditions: time 16-18 hrs
T1 sequence (whole entry): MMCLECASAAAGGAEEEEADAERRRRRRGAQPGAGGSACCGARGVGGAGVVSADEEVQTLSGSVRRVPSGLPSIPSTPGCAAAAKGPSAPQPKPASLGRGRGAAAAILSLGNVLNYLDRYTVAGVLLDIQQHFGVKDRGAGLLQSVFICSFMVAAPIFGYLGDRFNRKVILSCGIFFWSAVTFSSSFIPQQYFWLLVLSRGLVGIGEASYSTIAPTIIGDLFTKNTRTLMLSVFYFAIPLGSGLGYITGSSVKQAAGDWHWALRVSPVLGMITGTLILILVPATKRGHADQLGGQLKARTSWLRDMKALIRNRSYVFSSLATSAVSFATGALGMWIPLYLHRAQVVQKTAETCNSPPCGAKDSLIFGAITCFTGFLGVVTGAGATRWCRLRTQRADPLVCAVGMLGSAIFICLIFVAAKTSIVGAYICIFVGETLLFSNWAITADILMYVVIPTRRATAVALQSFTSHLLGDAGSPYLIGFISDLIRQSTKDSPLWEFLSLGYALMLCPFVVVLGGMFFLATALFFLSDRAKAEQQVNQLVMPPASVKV
Procedure, shortened: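 HeLa cells stably transfected with mouse Spns2 (pcDNA3.1; G418-resistant pools). S1P catabolism blocked with 4-deoxypyridoxine 1 mM, NaF 2 mM and Na3VO4 0.2 mM. Near-confluent cells incubated 16–18 h at 37 °C with 1 μM inhibitor in serum-free medium containing 0.2% fatty-acid-free BSA. Medium S1P measured by LC-MS/MS; reported as % decrease versus no-inhibitor control, in duplicate.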

[2] = Drug uptake in C57BL/6J mouse plasma at 10 mg/kg, po measured after 4 hrs by LC-MS/MS analysis; format: ADME, organism-based; conditions: in vivo
Procedure, shortened: (§1)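 Three female C57BL/6j mice, 8–10 weeks old, given a single 10 mg/kg oral dose. Vehicle: 36.1% PEG400/9.1% ethanol/4.6% solutol/50% H2O. Blood sampled over time after dosing; plasma compound levels quantified by LC-MS/MS.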

Mus musculus [3] = experiment: In vivo inhibition of Spns2 in C57BL/6J mouse assessed as decrease in lymphocytes count administered orally measured after 4 hrs by LC-MS/MS analysis; format: functional, organism-based; conditions: dose 10-100 mg/kg, route po
Procedure, shortened: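 Oral gavage at 10, 30 or 100 mg/kg, or vehicle (36.1% PEG400/9.1% ethanol/4.6% solutol/50% H2O), to five female C57BL/6j mice aged 8–10 weeks. Blood drawn 4 h post dose; lymphocytes counted in 20 μL blood on a haematology analyzer and compared with vehicle.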

[4] = Drug concentration in C57BL/6J mouse plasma at 10 mg/kg, po measured after 8 hrs LC-MS/MS analysis; format: ADME, organism-based; procedure, shortened: as §1
Mus musculus [5] = experiment: Effect on plasma S1P level in C57BL/6J mouse at 3 to 30 mg/kg, ip measured after 6 hrs by LC-MS/MS analysis; conditions: dose 3-30 mg/kg
Mus musculus [6] = experiment: Effect on plasma S1P level in C57BL/6J mouse at 10 to 100 mg/kg, po measured after 4 hrs by LC-MS/MS analysis; format: functional, organism-based; conditions: dose 10-100 mg/kg
Procedure, shortened: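 Five female C57BL/6j mice, 8–10 weeks old, dosed by oral gavage at 10, 30 or 100 mg/kg in 36.1% PEG400/9.1% ethanol/4.6% solutol/50% H2O, or vehicle alone. Plasma S1P measured by LC-MS/MS 4 h post dose and expressed relative to vehicle.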

[7] = biological target: T1, Sphingosine-1-phosphate transporter SPNS2 (Mus musculus); experiment: Inhibition of mouse Spns2 expressed in G418-resistant human HeLa cells assessed as decrease in S1P level incubated for 16 to 18 hrs by LC-MS/MS analysis; format: cell-based; conditions: dose upper 10.0 µM, time 16-18 hrs
Procedure, shortened: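 HeLa pools stably expressing mouse Spns2 (G418-selected), with S1P breakdown blocked by 4-deoxypyridoxine 1 mM, NaF 2 mM and Na3VO4 0.2 mM. Cells exposed for 16–18 h at 37 °C to 1 nM–10 μM inhibitor in serum-free 0.2% fatty-acid-free BSA medium. Released S1P quantified by LC-MS/MS; IC50 from dose–response […].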

inhibition [1] | Drug uptake [2] | concentration at 8 h [4] | inhibition [7] | SMILES | inhibition (Mus musculus [3]) | Activity (Mus musculus [5]) | Activity (Mus musculus [6])
3% | – | – | – | CCCCCCCCCCc1ccc(NC(=O)N2CCN(C)CC2)cc1 | – | – | –
91% | Active | > 500 nM | Dose-Dependent Effect | CCCCCCCCCCc1ccc(NC(=O)N2CCNCC2)cc1.Cl | Dose-Dependent Effect | inactive | inactive
80% | – | – | – | CCCCCCCCCCc1ccc(NC(=O)N2CCN[C@H](C)C2)cc1 | – | – | –
